Measurements reported in ChEMBL document CHEMBL1833943, “Synthesis and structure-activity relationships of varied ether linker analogues of the antitubercular drug (6S)-2-nitro-6-{[4-(trifluoromethoxy)benzyl]oxy}-6,7-dihydro-5h-imidazo[2,1-b][1,3]oxazine (PA-824)” (J Med Chem, 2011).
Converted amounts (≈) assume the structure as drawn.

What was measured:
[1] = Cmax in lung of CD1 mouse at 40 mg/kg, po; type: ADME, organism-based; parameters: dose 40 mg/kg, route oral
Outline: (§1)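 Mice given a single oral dose of 40 mg/kg; drug levels followed over time in plasma and lung tissue to derive half-life, Cmax and AUC for each matrix.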

[2] = Half life in plasma of CD1 mouse at 40 mg/kg, po; type: ADME, organism-based; parameters: dose 40 mg/kg, route oral
[3] = tested on: Mycobacterium tuberculosis; test: Antituberculosis activity against Mycobacterium tuberculosis H37Rv infected in BALB/c mouse chronic infection model assessed as fold reduction in bacterial CFU in lungs at 100 mg/kg, po administered for 5 days a week for 3 weeks beginning on day 70 postinfection relative to OPC-67683; type: functional
Outline: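 Chronic M. tb infection model with dosing starting ~70 days post infection, once bacteria are in a plateau phase of growth. Oral 100 mg/kg daily, 5 days/week, 3 weeks. Lung CFUs counted. Value is the fold CFU reduction for the compound relative to the fold reduction for the reference agent.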

[4] = tested on: Mycobacterium tuberculosis; test: Antituberculosis activity against Mycobacterium tuberculosis H37Rv under aerobic conditions by microplate alamar blue assay; type: functional
[5] = AUC (0 to infinity) in lung of CD1 mouse at 40 mg/kg, po; type: ADME, organism-based; parameters: time infinity, dose 40 mg/kg, route oral; outline: as §1
[6] = Metabolic stability in CD1 mouse liver microsomes at 1 uM measured as compound remaining after 1 hr by LC/MS/MS analysis; type: ADME, Microsome; conditions: read-out: Stability
[7] = Cmax in plasma of CD1 mouse at 40 mg/kg, po; type: ADME, organism-based; parameters: dose 40 mg/kg, route oral; outline: as §1
[8] = AUC (0 to infinity) in plasma of CD1 mouse at 40 mg/kg, po; type: ADME, organism-based; parameters: time infinity, dose 40 mg/kg, route oral; outline: as §1
[9] = Ratio of AUC (0 to infinity) in lung of CD1 mouse to AUC (0 to infinity) in plasma of CD1 mouse at 40 mg/kg, po; type: ADME, organism-based; parameters: dose 40 mg/kg, route oral; conditions: read-out: Ratio AUC
[10] = tested on: Mycobacterium tuberculosis; test: Antituberculosis activity against Mycobacterium tuberculosis H37Rv infected in BALB/c mouse acute infection model assessed as fold reduction in bacterial CFU in lungs at 100 mg/kg, po administered for 5 days a week for 3 weeks beginning on day 11 postinfection relative to PA-824; type: functional
Outline: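 Mice with acute M. tb infection dosed orally at 100 mg/kg daily, 5 days each week, standard 3 week assay. Lung CFUs counted. Value is the fold CFU decrease for the compound divided by the fold CFU decrease for the internal reference standard run in the same experiment.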

[11] = Aqueous solubility of the compound in water at pH 7 by HPLC analysis; type: physicochemical
Outline: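 Solubility measured in water at pH 7 and 20 °C, quantified by HPLC.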

[12] = Metabolic stability in human liver microsomes at 1 uM measured as compound remaining after 1 hr by LC/MS/MS analysis; type: ADME, Microsome; conditions: read-out: Stability
[13] = tested on: Mycobacterium tuberculosis; test: Antituberculosis activity against Mycobacterium tuberculosis H37Rv under anaerobic conditions by fluorescence based low-oxygen-recovery assay; type: functional
[14] = Stability of the compound in antimycobacterial activity assay condition assessed as parent compound level; type: ADME
[15] = Half life in the lung of CD1 mouse at 40 mg/kg, po; type: ADME, organism-based; parameters: dose 40 mg/kg, route oral; outline: as §1

Structure (SMILES) | Cmax [1] | half-life [2] | fold change (FC) [3] | MIC [4] | AUC(0-inf) [5] | remaining at 1 h, 1 µM [6] | Cmax [7] | AUC(0-inf) [8] | Kp [9] | fold change (FC) [10] | solubility [11] | remaining at 1 h, 1 µM [12] | MIC [13] | Stability [14] | half-life [15]
O=[N+]([O-])c1cn2c(n1)OC[C@@H](OCCCc1ccc(-c3ccc(OC(F)(F)F)cc3)cc1)C2 | 10.1 µg/mL | 4.4 h | 0.025 | 0.15 µM (≈ 0.0695 µg/mL) | 29.5 µg·h/mL | 91% | 0.99 µg/mL | 13.3 µg·h/mL | 2.2 | 1.5 | 1.7 µg/mL (≈ 3.67 µM) | 88% | 3.8 µM (≈ 1.76 µg/mL) |  | 
O=[N+]([O-])c1cn2c(n1)OC[C@@H](OCCCc1ccc(-c3ccc(C(F)(F)F)cc3)cc1)C2 |  |  |  | 0.043 µM (≈ 0.0192 µg/mL) |  | 81% |  |  |  | 0.05 |  | 73% | > 128 µM |  | 
O=[N+]([O-])c1cn2c(n1)OC[C@@H](OCCOc1ccc(-c3ccc(OC(F)(F)F)cc3)cc1)C2 |  |  |  | 0.055 µM (≈ 0.0256 µg/mL) |  | 70% |  |  |  | 1.4 | 0.68 µg/mL (≈ 1.46 µM) | 90% | 1.6 µM (≈ 0.745 µg/mL) |  | 
O=[N+]([O-])c1cn2c(n1)OC[C@@H](OCCOc1ccc(-c3ccc(OC(F)(F)F)cc3)cn1)C2 |  |  |  | 0.04 µM (≈ 0.0187 µg/mL) |  |  |  |  |  |  | 0.79 µg/mL (≈ 1.69 µM) |  | 2.5 µM (≈ 1.17 µg/mL) | < 50% | 
O=[N+]([O-])c1cn2c(n1)OC[C@@H](OCCOc1ncc(-c3ccc(OC(F)(F)F)cc3)cn1)C2 |  |  |  | 0.13 µM (≈ 0.0608 µg/mL) |  |  |  |  |  |  | 21 µg/mL (≈ 44.9 µM) |  | 2.1 µM (≈ 0.981 µg/mL) |  | 
O=[N+]([O-])c1cn2c(n1)OC[C@@H](OC/C=C/c1ccc(-c3ccc(OC(F)(F)F)cc3)cc1)C2 |  |  |  |  |  | 95% |  |  |  | 2 | 0.5 µg/mL (≈ 1.08 µM) | 100% | > 128 µM |  | 
O=[N+]([O-])c1cn2c(n1)OC[C@@H](OCC#Cc1ccc(-c3ccc(OC(F)(F)F)cc3)cc1)C2 | 0.76 µg/mL | 7.5 h | 1.6 |  | 13.6 µg·h/mL | 85% | 0.57 µg/mL | 10 µg·h/mL | 1.4 | 89 | 0.07 µg/mL (≈ 0.152 µM) | 93% |  |  | 12.3 h
O=[N+]([O-])c1cn2c(n1)OC[C@@H](OCC#Cc1ccc(-c3ccc(C(F)(F)F)nc3)cc1)C2 |  |  |  | 0.15 µM (≈ 0.0667 µg/mL) |  | 90% |  |  |  | 0.01 |  | 82% | 1.2 µM (≈ 0.533 µg/mL) |  | 
O=[N+]([O-])c1cn2c(n1)OC[C@@H](OCC#Cc1cccc(-c3ccc(OC(F)(F)F)cc3)c1)C2 | 12.9 µg/mL | 14.7 h |  | 0.11 µM (≈ 0.0505 µg/mL) | 257 µg·h/mL | 89% | 1.66 µg/mL | 35.8 µg·h/mL | 7.2 | 6.4 | 0.27 µg/mL (≈ 0.588 µM) | 94% | 1.3 µM (≈ 0.597 µg/mL) |  | 14.1 h
O=[N+]([O-])c1cn2c(n1)OC[C@@H](OCC#Cc1ccc(-c3ccc(OC(F)(F)F)cc3)cn1)C2 |  |  |  | 0.025 µM (≈ 0.0115 µg/mL) |  | 86% |  |  |  | 0.91 | 0.05 µg/mL (≈ 0.109 µM) | 89% | 0.35 µM (≈ 0.161 µg/mL) |  | 
O=[N+]([O-])c1cn2c(n1)OC[C@@H](OCCCC#Cc1ccc(-c3ccc(OC(F)(F)F)cc3)cc1)C2 |  |  |  | 0.055 µM (≈ 0.0268 µg/mL) |  |  |  |  |  |  |  |  | > 128 µM | Unstable | 
O=[N+]([O-])c1cn2c(n1)OC[C@@H](Oc1ccc(-c3ccc(OC(F)(F)F)cc3)cn1)C2 |  |  |  | 0.39 µM (≈ 0.165 µg/mL) |  | 93% |  |  |  | 0.17 | 0.24 µg/mL (≈ 0.568 µM) | 96% | 12 µM (≈ 5.07 µg/mL) |  | 
O=[N+]([O-])c1cn2c(n1)OC[C@@H](Oc1ncc(-c3ccc(OC(F)(F)F)cc3)cn1)C2 |  |  |  | 0.22 µM (≈ 0.0931 µg/mL) |  | 95% |  |  |  |  | 1.7 µg/mL (≈ 4.02 µM) | 88% | 5.2 µM (≈ 2.2 µg/mL) |  | 
O=[N+]([O-])c1cn2c(n1)OC[C@@H](OCCCC#Cc1ccc(C(F)(F)F)nc1)C2 |  |  |  | 0.12 µM (≈ 0.0476 µg/mL) |  |  |  |  |  |  | 16 µg/mL (≈ 40.4 µM) |  | 9.2 µM (≈ 3.65 µg/mL) |  | 
O=[N+]([O-])c1cn2c(n1)OC[C@@H](Oc1ccc(-c3ccc(OC(F)(F)F)cc3)cc1)C2 | 15.8 µg/mL | 37.9 h |  | 0.09 µM (≈ 0.0379 µg/mL) | 347 µg·h/mL |  | 1.86 µg/mL | 102 µg·h/mL | 3.4 | 8.1 | 0.33 µg/mL (≈ 0.783 µM) |  | 1.1 µM (≈ 0.463 µg/mL) |  | 15.3 h
O=[N+]([O-])c1cn2c(n1)OC[C@@H](Oc1cc(-c3ccc(OC(F)(F)F)cc3)ccn1)C2 |  |  |  | 5.1 µM (≈ 2.15 µg/mL) |  |  |  |  |  |  | 0.13 µg/mL (≈ 0.308 µM) |  | 87 µM (≈ 36.7 µg/mL) | < 50% | 
O=[N+]([O-])c1cn2c(n1)OC[C@@H](Oc1cc(-c3ccc(OC(F)(F)F)cc3)ncn1)C2 |  |  |  | 2.1 µM (≈ 0.889 µg/mL) |  |  |  |  |  |  | 0.88 µg/mL (≈ 2.08 µM) |  |  | < 50% | 
O=[N+]([O-])c1cn2c(n1)OC[C@@H](OCc1ccc(-c3ccc(OC(F)(F)F)cc3)cc1)C2 |  |  | 0.86 |  |  |  |  |  |  |  |  |  |  |  | 12.8 h
CC(O[C@@H]1COc2nc([N+](=O)[O-])cn2C1)c1ccc(OC(F)(F)F)cc1 (mixture of isomers) |  |  |  | 0.6 µM |  | 75% |  |  |  |  |  | 73% | 7.7 µM |  | 
